Laboratory results published in ChEMBL document CHEMBL1145773, “Design, synthesis, SAR, and molecular modeling studies of acylthiocarbamates: a novel series of potent non-nucleoside HIV-1 reverse transcriptase inhibitors structurally related to phenethylthiazolylthiourea derivatives” (J Med Chem, 2003).

The compounds below were run on MT4 (assay: Selectivity index which is the ratio of CC50 and EC50 was determined). Settings: not given.
Format: functional, Homo sapiens
In short: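 MT-4 cells (1 × 10^4/well) were seeded with or without serial compound dilutions, then infected with HIV-1 IIIB at enough CCID50 for complete cytopathogenicity by day 4. Cultures were incubated at 37 °C and viability was read by MTT. […] Cytotoxicity was run in parallel on mock-infected cells, and SI = CC50/EC50. Data are means of three separate experiments.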
In the case of O=C1c2ccccc2C(=O)N1CCOC(=S)N(C(=O)c1cccs1)c1cccc([N+](=O)[O-])c1, the SI is reported as 263.
With Cc1cccc(N(C(=O)c2cccs2)C(=S)OCCN2C(=O)c3ccccc3C2=O)c1 the SI was over 10.
With CCCCOC(=O)N(C(=S)OC(C)COc1ccccc1)c1ccccc1 (stereo unspecified) the SI was over 4.
For O=C(/C=C/c1ccccc1)N(C(=S)OCCc1ccccc1)c1ccccc1, the SI was 9.
Work on O=C(COc1ccccc1)N(C(=S)OCCOc1ccccc1)c1ccccc1 yielded an SI of 17.1.
For Cc1ccc(C(=O)N(C(=S)OCCOc2ccccc2)c2ccccc2)cc1, the SI was over 20.2.
For O=C(c1ccc(Cl)cc1)N(C(=S)OCCc1ccccc1)c1ccccc1, the SI was 10.7.
For COc1cc(C(=O)N(C(=S)OCCOc2ccccc2)c2ccccc2)cc(OC)c1OC, the SI was over 20.8.
CC(COc1ccccc1)OC(=S)N(C(=O)c1ccccc1)c1ccccc1 (stereo unspecified) was tested, and the SI was over 153.8.
O=C1c2ccccc2C(=O)N1CCOC(=S)N(C(=O)c1ccccc1)c1ccc(Br)cc1 was tested, and the SI was over 5714.
Compound O=C(c1ccccc1)N(C(=S)OCCOc1ccccc1)c1ccccc1 has an SI of 15.2.
Work on CC(COc1ccccc1)OC(=S)N(C(=O)c1cccs1)c1cccc(Cl)c1 (stereo unspecified) yielded an SI of over 9.
CC(COc1ccccc1)OC(=S)N(C(=O)COc1ccccc1)c1ccccc1 (stereo unspecified) showed an SI of 87.4.
CCc1ccc(N(C(=O)c2ccco2)C(=S)OCCN2C(=O)c3ccccc3C2=O)cc1 was tested, and the SI was over 3333.
With CCc1ccccc1N(C(=O)c1cccs1)C(=S)OCCN1C(=O)c2ccccc2C1=O the SI was over 9.
Work on CC(=O)Oc1ccccc1C(=O)N(C(=S)OCCOc1ccccc1)c1ccccc1 yielded an SI of over 21.
Work on Cc1ccccc1N(C(=O)c1cccs1)C(=S)OCCN1C(=O)c2ccccc2C1=O yielded an SI of over 9.
O=C(c1ccccc1)N(C(=S)OCCc1ccccc1)c1ccccc1 was tested, and the SI was 22.
For O=C(c1cccs1)N(C(=S)OCCOc1ccccc1)c1ccccc1, the SI was 14.5.
For O=C(/C=C/c1ccccc1)N(C(=S)OCCOc1ccccc1)c1ccccc1, the SI was 8.65.
In the case of O=C(c1ccc(Cl)cc1Cl)N(C(=S)OCCOc1ccccc1)c1ccccc1, the SI is reported as 3.7.
O=C(c1ccccc1)N(C(=S)OCCOc1ccccc1)c1ccc(F)cc1 showed an SI of 17.6.
With CC(COc1ccccc1)OC(=S)N(C(=O)c1cccs1)c1ccccc1 (stereo unspecified) the SI was over 100.
Compound O=C(c1ccc(Cl)c([N+](=O)[O-])c1)N(C(=S)OCCOc1ccccc1)c1ccccc1 has an SI of 10.5.
Compound O=C1c2ccccc2C(=O)N1CCOC(=S)N(C(=O)c1cccs1)c1cccc(C(F)(F)F)c1 has an SI of over 9.
Work on O=C(c1ccco1)N(C(=S)OCCOc1ccccc1)c1ccccc1 yielded an SI of 9.7.

These compounds were tested on MT-4 (Homo sapiens) (assay: Concentration required to reduce the viability of mock-infected MT-4 cells by 50% was determined by MTT method). Settings: MT4.
O=C(c1ccccc1)N(C(=S)OCCSc1ccccc1)c1ccccc1 showed a CC50 of 44 µM.
O=C1c2ccccc2C(=O)N1CCOC(=S)N(C(=O)c1cccs1)c1cccc([N+](=O)[O-])c1 showed a CC50 of 100 µM.
Compound Cc1cccc(N(C(=O)c2cccs2)C(=S)OCCN2C(=O)c3ccccc3C2=O)c1 has a CC50 of over 100 µM.
For CCCCOC(=O)N(C(=S)OC(C)COc1ccccc1)c1ccccc1 (stereo unspecified), the CC50 was over 200 µM.
Compound O=C(c1ccccc1)N(C(=S)OCCOc1ccccc1)C1CCCCC1 has a CC50 of over 200 µM.
O=C(/C=C/c1ccccc1)N(C(=S)OCCc1ccccc1)c1ccccc1 showed a CC50 of 40.4 µM.
With O=C(COc1ccccc1)N(C(=S)OCCOc1ccccc1)c1ccccc1 the CC50 was 103 µM.
In the case of Cc1ccc(C(=O)N(C(=S)OCCOc2ccccc2)c2ccccc2)cc1, the CC50 is reported as over 200 µM.
O=C(c1ccc(Cl)cc1)N(C(=S)OCCc1ccccc1)c1ccccc1 was tested, and the CC50 was 43 µM.
Work on COc1cc(C(=O)N(C(=S)OCCOc2ccccc2)c2ccccc2)cc(OC)c1OC yielded a CC50 of over 200 µM.
In the case of CC(COc1ccccc1)OC(=S)N(C(=O)c1ccccc1)c1ccccc1 (stereo unspecified), the CC50 is reported as over 200 µM.
O=C1c2ccccc2C(=O)N1CCOC(=S)N(C(=O)c1ccccc1)c1ccc(Br)cc1 showed a CC50 of over 200 µM.
O=C(c1ccccc1)N(C(=S)OCc1ccco1)c1ccccc1 showed a CC50 of 38.3 µM.
With O=C(c1ccccc1)N(C(=S)OCCOc1ccccc1)c1ccccc1 the CC50 was 122 µM.
Work on CC(COc1ccccc1)OC(=S)N(C(=O)c1cccs1)c1cccc(Cl)c1 (stereo unspecified) yielded a CC50 of over 100 µM.
CC(COc1ccccc1)OC(=S)N(C(=O)Oc1ccccc1)c1ccccc1 (stereo unspecified) showed a CC50 of over 200 µM.
With CC(COc1ccccc1)OC(=S)N(C(=O)COc1ccccc1)c1ccccc1 (stereo unspecified) the CC50 was 122 µM.
CCc1ccc(N(C(=O)c2ccco2)C(=S)OCCN2C(=O)c3ccccc3C2=O)cc1 was tested, and the CC50 was over 100 µM.
With CCc1ccccc1N(C(=O)c1cccs1)C(=S)OCCN1C(=O)c2ccccc2C1=O the CC50 was over 100 µM.
In the case of CC(=O)Oc1ccccc1C(=O)N(C(=S)OCCOc1ccccc1)c1ccccc1, the CC50 is reported as over 200 µM.
Cc1ccccc1N(C(=O)c1cccs1)C(=S)OCCN1C(=O)c2ccccc2C1=O gave a CC50 of over 100 µM.
O=C(c1ccccc1)N(C(=S)OCCc1ccccc1)c1ccccc1 was tested, and the CC50 was 91 µM.
Work on O=C(c1cccs1)N(C(=S)OCCOc1ccccc1)c1ccccc1 yielded a CC50 of 125 µM.
Work on O=C(/C=C/c1ccccc1)N(C(=S)OCCOc1ccccc1)c1ccccc1 yielded a CC50 of 66.6 µM.
With O=C(c1ccc(Cl)cc1Cl)N(C(=S)OCCOc1ccccc1)c1ccccc1 the CC50 was 43 µM.
O=C(c1ccccc1)N(C(=S)OCCOc1ccccc1)c1ccc(F)cc1 was tested, and the CC50 was 70.7 µM.
Compound CC(COc1ccccc1)OC(=S)N(C(=O)c1cccs1)c1ccccc1 (stereo unspecified) has a CC50 of over 200 µM.
With O=C(c1ccc(Cl)c([N+](=O)[O-])c1)N(C(=S)OCCOc1ccccc1)c1ccccc1 the CC50 was 80 µM.
O=C1c2ccccc2C(=O)N1CCOC(=S)N(C(=O)c1cccs1)c1cccc(C(F)(F)F)c1 gave a CC50 of over 100 µM.
O=C(c1ccco1)N(C(=S)OCCOc1ccccc1)c1ccccc1 was tested, and the CC50 was 82 µM.
